Key:
[1] = biological target: T1, Hs-dynein 1 (Homo sapiens, UniProt Q14204); assay: Radioactive ATPase assay, basal ATPase activity of Hs-dynein 1; format: biochemical
Method in brief: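 Hs-dynein 1 motor construct (N-terminal His6, aa 1320–4646) at 30 nM, without microtubules. Radioactive ATPase reaction ran for 45 min with test compound. Percent inhibition was obtained by normalising the ATPase rate with compound to DMSO control.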

[2] = biological target: T1, Hs-dynein 1; assay: Radioactive ATPase assay, microtubule-stimulated ATPase activity of Hs-dynein 1; format: biochemical
Method in brief: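 Radioactive ATPase assay with Hs-dynein 1 (His6, aa 1320–4646; 30 nM) in the presence of microtubules. Reaction time was 45 min, and rates with test compound were normalised to DMSO control.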

[3] = biological target: Dm-spastin (Drosophila melanogaster, UniProt Q8I0P1, DEL311-372); assay: NADH-coupled steady-state ATPase assay, Dm-spastin; format: biochemical, D. melanogaster
[4] = biological target: T2, GFP-Sc-Dyn (Saccharomyces cerevisiae, UniProt P36022); assay: NADH-coupled steady-state ATPase assay, GFP-Sc-Dyn basal ATPase; format: biochemical, S. cerevisiae
[5] = biological target: T3, Sc-Dyn-lyso (Saccharomyces cerevisiae, UniProt P36022); assay: Microscale thermophoresis; format: binding, S. cerevisiae
T3 sequence (P36022 1758-2992 limits assumed): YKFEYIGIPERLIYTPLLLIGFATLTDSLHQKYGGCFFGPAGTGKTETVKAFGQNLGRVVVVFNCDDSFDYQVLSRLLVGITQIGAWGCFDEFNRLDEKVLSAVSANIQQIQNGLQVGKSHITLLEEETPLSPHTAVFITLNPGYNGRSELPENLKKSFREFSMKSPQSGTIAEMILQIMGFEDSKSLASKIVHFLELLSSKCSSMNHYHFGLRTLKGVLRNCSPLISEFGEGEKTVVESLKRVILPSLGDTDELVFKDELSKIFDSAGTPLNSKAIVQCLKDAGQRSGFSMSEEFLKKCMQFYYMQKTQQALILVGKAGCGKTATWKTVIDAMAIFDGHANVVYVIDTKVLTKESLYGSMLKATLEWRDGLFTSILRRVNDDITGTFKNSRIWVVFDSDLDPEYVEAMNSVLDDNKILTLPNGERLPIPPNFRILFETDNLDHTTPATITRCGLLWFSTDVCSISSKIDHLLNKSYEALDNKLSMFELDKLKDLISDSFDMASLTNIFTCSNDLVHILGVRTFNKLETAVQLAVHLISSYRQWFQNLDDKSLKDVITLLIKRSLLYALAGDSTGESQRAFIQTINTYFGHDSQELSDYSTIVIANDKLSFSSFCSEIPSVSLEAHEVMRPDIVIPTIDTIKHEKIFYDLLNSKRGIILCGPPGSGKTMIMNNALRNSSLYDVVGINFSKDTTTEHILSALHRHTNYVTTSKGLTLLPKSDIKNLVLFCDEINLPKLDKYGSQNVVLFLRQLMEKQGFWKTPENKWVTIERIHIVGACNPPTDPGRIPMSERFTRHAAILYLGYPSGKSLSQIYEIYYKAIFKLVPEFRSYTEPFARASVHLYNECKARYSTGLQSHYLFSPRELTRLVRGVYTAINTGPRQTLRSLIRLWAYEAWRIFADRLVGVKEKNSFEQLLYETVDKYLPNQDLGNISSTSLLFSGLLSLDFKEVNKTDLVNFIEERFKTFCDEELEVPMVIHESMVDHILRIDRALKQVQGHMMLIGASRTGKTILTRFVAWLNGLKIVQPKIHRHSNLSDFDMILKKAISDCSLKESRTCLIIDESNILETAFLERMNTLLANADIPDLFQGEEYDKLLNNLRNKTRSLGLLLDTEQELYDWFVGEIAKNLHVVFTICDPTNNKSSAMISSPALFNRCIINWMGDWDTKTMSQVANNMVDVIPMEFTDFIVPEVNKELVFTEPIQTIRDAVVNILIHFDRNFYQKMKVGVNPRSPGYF
T3 sequence (P36022 3301-4092 limits assumed): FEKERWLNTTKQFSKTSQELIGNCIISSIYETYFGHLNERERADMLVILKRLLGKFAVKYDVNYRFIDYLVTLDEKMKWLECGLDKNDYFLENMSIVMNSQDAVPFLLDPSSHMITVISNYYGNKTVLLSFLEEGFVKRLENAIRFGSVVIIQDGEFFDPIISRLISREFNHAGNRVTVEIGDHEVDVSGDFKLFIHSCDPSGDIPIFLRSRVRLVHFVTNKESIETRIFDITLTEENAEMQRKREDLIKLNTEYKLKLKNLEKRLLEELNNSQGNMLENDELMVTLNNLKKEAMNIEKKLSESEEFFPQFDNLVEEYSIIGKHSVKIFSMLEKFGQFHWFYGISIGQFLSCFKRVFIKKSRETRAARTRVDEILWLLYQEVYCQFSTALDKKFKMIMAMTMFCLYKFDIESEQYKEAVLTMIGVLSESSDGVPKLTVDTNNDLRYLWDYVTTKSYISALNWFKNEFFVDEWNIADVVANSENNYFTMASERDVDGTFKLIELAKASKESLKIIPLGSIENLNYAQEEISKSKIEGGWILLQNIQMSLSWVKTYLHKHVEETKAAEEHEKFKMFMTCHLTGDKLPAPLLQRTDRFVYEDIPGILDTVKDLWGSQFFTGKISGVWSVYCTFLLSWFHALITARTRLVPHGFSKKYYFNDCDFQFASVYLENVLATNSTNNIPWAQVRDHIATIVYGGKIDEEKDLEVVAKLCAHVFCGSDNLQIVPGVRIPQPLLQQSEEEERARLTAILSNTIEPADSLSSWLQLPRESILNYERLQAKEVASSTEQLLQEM

[6] = biological target: Sc-Dyn-lysoMut (AAA1 E/Q) (Saccharomyces cerevisiae, UniProt P36022, E1849Q); assay: Microscale thermophoresis; format: binding, S. cerevisiae
[7] = biological target: GFP-Sc-Dyn AAA1 E/Q (E1849Q) (Saccharomyces cerevisiae, UniProt P36022, E1849Q); assay: Microscale thermophoresis; format: binding, S. cerevisiae
[8] = biological target: GFP-Sc-Dyn AAA3 E/Q (E2488Q) (Saccharomyces cerevisiae, UniProt P36022, E2488Q); assay: Microscale thermophoresis; format: binding, S. cerevisiae
[9] = biological target: GFP-Sc-Dyn V2391S/M2732S (AAA3_V-S/AAA4_M-S) (Saccharomyces cerevisiae, UniProt P36022, M2732S/V2391S); assay: Microscale thermophoresis; format: binding
[10] = biological target: T2, GFP-Sc-Dyn; assay: Microtubule gliding assay; format: biochemical, S. cerevisiae; conditions: 25 μM compound
[11] = 1% DMSO, 1 mM Mg-ATP, mean ± SD

T1 sequence (Q14204 1320-4646): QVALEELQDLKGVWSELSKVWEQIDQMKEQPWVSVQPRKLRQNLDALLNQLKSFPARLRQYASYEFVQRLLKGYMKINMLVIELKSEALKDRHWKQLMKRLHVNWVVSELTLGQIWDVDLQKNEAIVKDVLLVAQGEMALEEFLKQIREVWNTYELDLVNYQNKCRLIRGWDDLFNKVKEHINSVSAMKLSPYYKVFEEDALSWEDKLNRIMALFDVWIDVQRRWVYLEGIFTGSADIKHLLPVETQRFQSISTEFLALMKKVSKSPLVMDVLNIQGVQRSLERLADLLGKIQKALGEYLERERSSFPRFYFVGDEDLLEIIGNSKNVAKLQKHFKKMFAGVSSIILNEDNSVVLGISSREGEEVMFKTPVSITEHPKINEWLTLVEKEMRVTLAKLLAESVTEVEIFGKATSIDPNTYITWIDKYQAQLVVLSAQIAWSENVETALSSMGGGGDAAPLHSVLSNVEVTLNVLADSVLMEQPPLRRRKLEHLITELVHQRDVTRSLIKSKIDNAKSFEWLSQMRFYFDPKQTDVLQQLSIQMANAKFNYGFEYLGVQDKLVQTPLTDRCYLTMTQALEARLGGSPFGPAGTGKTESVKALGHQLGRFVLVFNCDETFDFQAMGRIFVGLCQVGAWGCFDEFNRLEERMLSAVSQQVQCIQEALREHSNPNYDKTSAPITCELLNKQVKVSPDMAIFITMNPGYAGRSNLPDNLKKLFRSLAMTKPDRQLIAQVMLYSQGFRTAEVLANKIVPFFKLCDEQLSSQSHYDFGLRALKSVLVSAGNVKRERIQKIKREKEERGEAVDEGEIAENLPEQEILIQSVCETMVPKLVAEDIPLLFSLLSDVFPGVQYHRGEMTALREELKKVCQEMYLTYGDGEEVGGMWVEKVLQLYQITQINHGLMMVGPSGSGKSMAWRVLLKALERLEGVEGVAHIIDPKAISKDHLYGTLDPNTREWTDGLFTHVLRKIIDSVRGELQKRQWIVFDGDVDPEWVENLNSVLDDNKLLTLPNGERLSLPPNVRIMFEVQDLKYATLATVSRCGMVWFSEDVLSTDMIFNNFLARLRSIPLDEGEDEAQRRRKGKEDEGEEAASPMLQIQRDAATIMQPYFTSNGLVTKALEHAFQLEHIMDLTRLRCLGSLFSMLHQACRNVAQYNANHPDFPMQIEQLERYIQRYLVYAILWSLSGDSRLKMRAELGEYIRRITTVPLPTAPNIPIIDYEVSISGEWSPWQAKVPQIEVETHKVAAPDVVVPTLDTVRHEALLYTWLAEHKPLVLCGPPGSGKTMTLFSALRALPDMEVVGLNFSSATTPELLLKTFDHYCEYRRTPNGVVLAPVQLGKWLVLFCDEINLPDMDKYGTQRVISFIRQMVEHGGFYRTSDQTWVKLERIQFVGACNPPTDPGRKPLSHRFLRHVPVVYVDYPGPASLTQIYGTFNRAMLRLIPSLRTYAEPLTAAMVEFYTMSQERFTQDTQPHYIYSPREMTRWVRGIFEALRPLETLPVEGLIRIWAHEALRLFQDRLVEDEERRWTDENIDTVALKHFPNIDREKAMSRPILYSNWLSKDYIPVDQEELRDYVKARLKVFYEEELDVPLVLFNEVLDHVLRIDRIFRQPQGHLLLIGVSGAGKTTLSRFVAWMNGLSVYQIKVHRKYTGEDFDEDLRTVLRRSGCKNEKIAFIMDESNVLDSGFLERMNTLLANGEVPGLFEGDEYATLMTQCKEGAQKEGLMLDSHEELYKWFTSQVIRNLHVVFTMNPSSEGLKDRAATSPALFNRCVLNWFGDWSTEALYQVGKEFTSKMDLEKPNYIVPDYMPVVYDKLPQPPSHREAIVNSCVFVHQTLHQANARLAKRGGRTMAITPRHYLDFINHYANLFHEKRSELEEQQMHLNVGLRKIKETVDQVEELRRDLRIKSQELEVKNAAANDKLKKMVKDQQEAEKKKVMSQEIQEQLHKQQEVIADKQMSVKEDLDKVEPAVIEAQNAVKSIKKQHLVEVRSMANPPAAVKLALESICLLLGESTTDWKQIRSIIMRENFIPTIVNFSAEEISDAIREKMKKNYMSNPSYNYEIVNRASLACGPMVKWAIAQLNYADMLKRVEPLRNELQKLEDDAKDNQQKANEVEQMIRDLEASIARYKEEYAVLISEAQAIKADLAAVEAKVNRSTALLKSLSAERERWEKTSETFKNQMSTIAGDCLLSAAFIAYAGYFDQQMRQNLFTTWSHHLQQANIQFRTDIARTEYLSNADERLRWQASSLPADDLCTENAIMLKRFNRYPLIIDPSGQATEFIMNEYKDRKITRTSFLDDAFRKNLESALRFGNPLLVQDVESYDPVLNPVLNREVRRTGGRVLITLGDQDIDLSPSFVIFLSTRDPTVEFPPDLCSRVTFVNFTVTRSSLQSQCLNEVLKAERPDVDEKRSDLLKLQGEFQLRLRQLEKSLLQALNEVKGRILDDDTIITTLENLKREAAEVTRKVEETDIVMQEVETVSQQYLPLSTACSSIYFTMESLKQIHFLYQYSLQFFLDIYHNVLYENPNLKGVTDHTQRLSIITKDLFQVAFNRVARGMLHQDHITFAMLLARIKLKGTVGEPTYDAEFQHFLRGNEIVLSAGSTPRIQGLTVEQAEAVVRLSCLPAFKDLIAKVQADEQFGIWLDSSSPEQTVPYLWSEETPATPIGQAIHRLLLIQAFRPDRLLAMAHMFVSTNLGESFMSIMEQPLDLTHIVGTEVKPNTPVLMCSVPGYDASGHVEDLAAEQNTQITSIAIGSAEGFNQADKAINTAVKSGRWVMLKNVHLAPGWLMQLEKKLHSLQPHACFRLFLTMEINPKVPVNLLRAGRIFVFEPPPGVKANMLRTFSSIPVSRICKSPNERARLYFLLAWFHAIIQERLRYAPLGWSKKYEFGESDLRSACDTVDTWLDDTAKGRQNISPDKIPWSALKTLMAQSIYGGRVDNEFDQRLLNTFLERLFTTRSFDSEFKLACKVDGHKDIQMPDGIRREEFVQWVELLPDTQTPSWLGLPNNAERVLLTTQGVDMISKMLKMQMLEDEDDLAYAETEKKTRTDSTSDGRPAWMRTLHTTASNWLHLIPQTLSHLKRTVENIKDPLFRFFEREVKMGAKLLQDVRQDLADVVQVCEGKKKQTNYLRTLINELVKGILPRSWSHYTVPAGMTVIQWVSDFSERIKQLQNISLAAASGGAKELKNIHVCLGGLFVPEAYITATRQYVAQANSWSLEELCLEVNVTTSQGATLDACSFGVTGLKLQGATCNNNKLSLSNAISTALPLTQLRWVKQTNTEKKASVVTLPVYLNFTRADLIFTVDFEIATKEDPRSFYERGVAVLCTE

## N#Cc1c(C2(c3ccc(Cl)cc3)CC2)nn2c(=O)c(Oc3cccc(Br)c3)c[nH]c12 [compound 20, 6-(3-bromophenoxy)-2-[1-(4-chlorophenyl)cyclopropyl]-7-oxo-4H-pyrazolo[1,5-a]pyrimidine-3-carbonitrile]
[1]
  IC50: 12 ± 9.3 µM
[1]; compounds tested at 20 μM, 1 mM MgATP, no microtubules, n=2
  Inhibition of Hs-dynein 1 basal ATPase activity (in words): most active
[2]
  IC50: ~10 µM
[3]; 20 μM, 1 mM MgATP
  Reduction of ATPase activity, Dm-spastin: < 25%
[3]; compound 20 μM, mean ± SD, n=3
  Percent steady-state ATPase activity, Dm-spastin: 88 ± 4.4%
[4]
  IC50: 14 ± 1 µM
[5]
  EC50: 22 ± 5.3 µM
[6]
  EC50: 34 ± 11 µM
[7]
  EC50: 73 ± 114 µM
[7]; mean ± 95% CI, n=4
  Hill slope, binding to AAA1 E/Q mutant (MST): 1.3 ± 0.9
[8]
  EC50: 87 ± 104 µM
[8]; mean ± 95% CI, n=4
  Hill slope, binding to AAA3 E/Q mutant (MST): 0.8 ± 0.3
[9]
  EC50: > 100 µM
[10]
  Time until most microtubules become immotile: ≤ 30 min
[10]; [11]
  Microtubule gliding velocity, 30 minutes after treatment: 3 ± 5
  Microtubule gliding velocity, immediately after treatment: 35 ± 19
